Laboratory results as given in ChEMBL document CHEMBL1122497, “A polymeric drug for treatment of inflammatory bowel disease” (1983).
Where “and” joins values, the source holds several entries; their conditions need not be identical. Equal values may be shown once.

Legend:
Cavia porcellus [1] = species: Cavia porcellus; assay: Tested for cecal ulceration in diarrhea at 60 umol concentration of compound; format: functional
Method in brief: (§1)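 Male Hartley guinea pigs (242-265 g), groups of 20, were gavaged twice daily with agent solutions or suspensions for 3 days. Then 5 wt % sterile degraded carrageenan was given as the sole drinking fluid, with dosing continued. Diarrhea was checked twice daily, body weight every 3 days, and necropsy done after 24 days of carrageenan.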

Rattus norvegicus [2] = assay: Tested for peak serum concentration in urine after mean oral administered dose in rat; format: functional
Method in brief: (§2)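 Nonfasted female Sim:(SD)fBr rats (200-300 g), acclimated 72 h in metabolism cages, got a single oral dose (20 mg polymer or 16 mg SASP) as aqueous solution or suspension. Blood, urine and feces were collected to 96 h. Samples were β-glucuronidase-treated (37 °C, 18 h), acetylated, extracted and read fluorimetrically (ex 295, em 460 nm) against N-Ac-ASA standards.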

Rattus norvegicus [3] = assay: Tested for total administered dose in rat 5; format: functional; method in brief: as §2
Rattus norvegicus [4] = assay: Tested for peak serum concentration in urine after oral administered dose in rat 4; format: functional; method in brief: as §2
Cavia porcellus [5] = species: Cavia porcellus; assay: Tested for cecal ulceration in necropsy at 60 umol concentration of compound; format: functional; method in brief: as §1
Rattus norvegicus [6] = assay: Tested for peak serum concentration in urine after oral administered dose in rat 6; format: functional; method in brief: as §2
Rattus norvegicus [7] = assay: Tested for total administered dose in rat 4; format: functional
Method in brief: (§3)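 Nonfasted female Sim:(SD)fBr rats (200-300 g), acclimated 72 h to metabolism cages, got one oral dose as aqueous solution or suspension. Blood, urine and feces were collected to 96 h. Samples were hydrolysed with β-glucuronidase (pH 6.9, 37 °C, 18 h), acetylated, extracted with 4-methyl-2-pentanone and back-extracted into pH 6.0 buffer. Total 5-ASA plus metabolites were read fluorimetrically (ex 295, em 460 nm) against N-Ac-ASA standards.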

Rattus norvegicus [8] = assay: Tested for peak serum concentration in feces after oral administered dose in rat 4; format: functional; method in brief: as §2
Rattus norvegicus [9] = assay: Tested for peak serum concentration in feces after oral administered dose in rat 5; format: functional; method in brief: as §3
Rattus norvegicus [10] = assay: (§4) Tested for peak serum concentration in feces after oral administered dose in rat 6; format: functional; method in brief: as §2
Cavia porcellus [11] = species: Cavia porcellus; assay: Tested for cecal ulceration with mortality at 60 umol concentration of compound; format: functional
Method in brief: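 Male Hartley guinea pigs (242-265 g, groups of 20) gavaged twice daily with 60 µmol doses as solution or suspension for 3 days. They were then given 5 wt % sterile degraded carrageenan as sole drinking fluid while dosing continued. Diarrhoea was checked twice daily and weight every 3 days. The study ended after 24 days of carrageenan, with necropsy and blind histology scored against untreated controls (Student's t test).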

Rattus norvegicus [12] = assay: as §4; format: functional; method in brief: as §3; remark: listed apart in the source
Cavia porcellus [13] = species: Cavia porcellus; assay: Tested for mean score after quantitative histological evaluation result in guinea pig; format: functional; parameters: scale not given here
Method in brief: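 Carrageenan colitis in male Hartley guinea pigs: 3 days of twice-daily gavage, then 5 wt % degraded carrageenan drinking water for 24 days with dosing continued. All animals, including early deaths, were scored histologically, reviewed blind by two evaluators. Total points per group were averaged and compared with untreated controls by Student's t test.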

Rattus norvegicus [14] = assay: Tested for peak serum concentration in urine after oral administered dose in rat 5; format: functional; method in brief: as §2
Cavia porcellus [15] = species: Cavia porcellus; assay: Tested for weight loss in guinea pig at 60 umol concentration of compound; format: functional; method in brief: as §1
Rattus norvegicus [16] = assay: Tested for peak serum concentration in feces after mean oral administered dose in rat; format: functional; method in brief: as §2
Rattus norvegicus [17] = species: Rattus norvegicus; assay: Tested for peak serum concentration in rat; format: functional, organism-based; method in brief: as §2
Rattus norvegicus [18] = species: Rattus norvegicus; assay: Tested for peak serum concentration in rat 5; format: functional, organism-based; method in brief: as §2
Rattus norvegicus [19] = species: Rattus norvegicus; assay: Tested for peak serum concentration in rat 6; format: functional, organism-based; method in brief: as §2
Rattus norvegicus [20] = species: Rattus norvegicus; assay: Tested for peak serum concentration in rat 4; format: functional, organism-based; method in brief: as §2
Rattus norvegicus [21] = assay: Tested for total administered dose in rat 2; format: functional; method in brief: as §2
Rattus norvegicus [22] = assay: Tested for peak serum concentration in feces after oral administered dose in rat 1; format: functional; method in brief: as §2
Rattus norvegicus [23] = assay: Tested for peak serum concentration in urine after oral administered dose in rat 1; format: functional; method in brief: as §2
Rattus norvegicus [24] = assay: (§5) Tested for peak serum concentration in feces after oral administered dose in rat 3; format: functional; method in brief: as §2
Rattus norvegicus [25] = assay: as §5; format: functional; method in brief: as §2; remark: listed apart in the source
Rattus norvegicus [26] = assay: Tested for peak serum concentration in urine after oral administered dose in rat 3; format: functional; method in brief: as §2
Rattus norvegicus [27] = assay: Tested for peak serum concentration in urine after oral administered dose in rat 2; format: functional; method in brief: as §2
Rattus norvegicus [28] = assay: Tested for peak serum concentration in feces after oral administered dose in rat 2; format: functional; method in brief: as §2
Rattus norvegicus [29] = assay: Tested for total administered dose in rat 1; format: functional; method in brief: as §2

Compound: O=C(O)c1cc(/N=N/c2ccc(S(=O)(=O)Nc3ccccn3)cc2)ccc1O [SULFASALAZINE]
- Incidence (Cavia porcellus [1]): 100%
- Dose (Rattus norvegicus [2]): 3.7%
- Dose (Rattus norvegicus [3]): 17.2%
- Dose (Rattus norvegicus [4]): 3%
- Incidence (Cavia porcellus [5]): 90%
- Dose (Rattus norvegicus [6]): 5%
- Dose (Rattus norvegicus [7]): 10.7%
- Dose (Rattus norvegicus [8]): 7.7%
- Dose (Rattus norvegicus [9]): 14%
- Dose (Rattus norvegicus [10]): 16.4%
- Incidence (Cavia porcellus [11]): 40%
- Dose (Rattus norvegicus [12]): 11.4%
- Mean score (Cavia porcellus [13]): 2.68
- Dose (Rattus norvegicus [14]): 3.2%
- Weight loss (Cavia porcellus [15]): 44 g
- Percent of oral dose recovered in feces (Rattus norvegicus [16]): 11% and 14.7%

Compound: Nc1ccc(S(=O)(=O)Nc2ccccn2)cc1 [SULFAPYRIDINE]
- Incidence (Cavia porcellus [1]): 80%
- Incidence (Cavia porcellus [5]): 90%
- Incidence (Cavia porcellus [11]): 15%
- Mean score (Cavia porcellus [13]): 3.11
- Weight loss (Cavia porcellus [15]): 17 g

Compound: Nc1ccc(O)c(C(=O)O)c1 [MESALAMINE]
- Incidence (Cavia porcellus [1]): 83%
- Incidence (Cavia porcellus [5]): 83%
- Incidence (Cavia porcellus [11]): 28%
- Mean score (Cavia porcellus [13]): 2.4
- Weight loss (Cavia porcellus [15]): 12 g

Compound: O=C(O)c1cc(/N=N/c2ccc(S(=O)(=O)Nc3ccccn3)cc2)ccc1O
- Concentration (Rattus norvegicus [17]): 2.5 nM ml-1 and 5.6 nM ml-1
- Concentration (Rattus norvegicus [18]): 4 nM ml-1
- Concentration (Rattus norvegicus [19]): 4.8 nM ml-1
- Concentration (Rattus norvegicus [20]): 7.9 nM ml-1

Compound: O=C([O-])c1cc(/N=N/c2ccc(S(=O)(=O)Nc3ccccn3)cc2)ccc1O.[Na+] [POLYMER OF SULFASALAZINE]
- Incidence (Cavia porcellus [1]): 85%
- Dose (Rattus norvegicus [21]): 18.9%
- Dose (Rattus norvegicus [2]): 8%
- Dose (Rattus norvegicus [22]): 5.3%
- Incidence (Cavia porcellus [5]): 85%
- Dose (Rattus norvegicus [23]): 6.7%
- Incidence (Cavia porcellus [11]): 25%
- Dose (Rattus norvegicus [24]): 22%
- Mean score (Cavia porcellus [13]): 2.16
- Weight loss (Cavia porcellus [15]): 37 g
- Dose (Rattus norvegicus [25]): 29.7%
- Dose (Rattus norvegicus [26]): 7.7%
- Percent of oral dose recovered in feces (Rattus norvegicus [16]): 12.3% and 20.2%
- Dose (Rattus norvegicus [27]): 9.5%
- Dose (Rattus norvegicus [28]): 9.4%
- Dose (Rattus norvegicus [29]): 12%
